NTR1 ag: agonists of human neurotensin receptor NTR1; NTR1-U2OS beta-arrestin-GFP spot imaging, agonist mode; activation, % at 20 µM; actives 0.17% (n = 330,000); AID 493036;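 active means activation at or above 40% of the spot to cytoplasm intensity ratio, with at least 20 cells analyzed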;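 further: 0% = DMSO without peptide and 100% = 100 nM NTR1 peptide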
Arrestin-AP2 inh: inhibitors of human beta-arrestin and AP2 interaction; FITC-arrestin peptide / GST-AP2 beads, flow cytometry; AP2 beta2 appendage carries R879A mutation; inhibition, % at 10 µM; actives 0.31% (n = 340,000); AID 504490;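 active means inhibition above a set limit, near 3 SD of compounds lacking own fluorescence, cut at about 54% in these data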;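 further: plate controls were DMSO wells for no effect and 5 µM unlabelled arrestin peptide for full effect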
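System: GST-AP2 R879A bound to glutathione beads, E. coli-expressed. Also added: 50 nM FITC-arrestin peptide. Schedule: compound with beads 12 min RT, then probe 1 h RT. Signal: bead flow cytometry, FITC channel. Read-out basis: percent response.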
PLCb3 inh: inhibitors of human phospholipase C beta3. Purified PLC-beta3, fluorogenic substrate, fluorescence. Q01970. inhibition, % at 12.2 µM. AID 720704. actives 0.18% (n = 370,000); in the data active means inhibition above about 11%;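 further: 0% = median of compound wells on plate and 100% = full blocker control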
Target sequence (Q01970 whole entry, looked up): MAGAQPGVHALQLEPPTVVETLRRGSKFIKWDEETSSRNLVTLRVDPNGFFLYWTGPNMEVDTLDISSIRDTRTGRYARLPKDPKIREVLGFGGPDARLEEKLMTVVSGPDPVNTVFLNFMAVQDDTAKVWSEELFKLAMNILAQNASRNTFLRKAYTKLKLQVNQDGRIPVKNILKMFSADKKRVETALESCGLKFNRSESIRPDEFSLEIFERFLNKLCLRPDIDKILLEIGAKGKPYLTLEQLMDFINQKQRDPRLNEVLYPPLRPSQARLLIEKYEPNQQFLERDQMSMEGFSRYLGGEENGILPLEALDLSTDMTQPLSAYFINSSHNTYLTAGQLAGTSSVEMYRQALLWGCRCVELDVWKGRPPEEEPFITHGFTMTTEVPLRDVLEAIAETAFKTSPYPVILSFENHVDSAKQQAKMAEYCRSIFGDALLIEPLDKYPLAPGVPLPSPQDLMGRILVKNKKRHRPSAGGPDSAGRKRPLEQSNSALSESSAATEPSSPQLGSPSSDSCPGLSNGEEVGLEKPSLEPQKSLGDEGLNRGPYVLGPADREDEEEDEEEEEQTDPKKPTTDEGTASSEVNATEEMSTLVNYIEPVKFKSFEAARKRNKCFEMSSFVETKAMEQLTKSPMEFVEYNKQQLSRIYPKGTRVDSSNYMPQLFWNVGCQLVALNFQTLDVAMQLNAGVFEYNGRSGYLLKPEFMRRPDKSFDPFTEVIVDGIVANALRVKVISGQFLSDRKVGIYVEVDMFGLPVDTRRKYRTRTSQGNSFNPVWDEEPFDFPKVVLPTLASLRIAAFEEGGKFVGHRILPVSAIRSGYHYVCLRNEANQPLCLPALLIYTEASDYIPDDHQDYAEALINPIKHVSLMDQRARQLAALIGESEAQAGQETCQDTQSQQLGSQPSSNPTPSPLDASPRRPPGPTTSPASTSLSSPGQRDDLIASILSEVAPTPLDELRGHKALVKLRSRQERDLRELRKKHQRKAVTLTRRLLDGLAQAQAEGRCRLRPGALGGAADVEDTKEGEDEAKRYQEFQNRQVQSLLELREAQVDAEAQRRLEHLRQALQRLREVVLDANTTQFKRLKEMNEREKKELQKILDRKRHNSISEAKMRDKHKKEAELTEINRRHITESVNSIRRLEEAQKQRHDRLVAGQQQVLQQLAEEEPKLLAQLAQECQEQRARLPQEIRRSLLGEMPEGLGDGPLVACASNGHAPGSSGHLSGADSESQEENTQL
PLCg1 inh: inhibitors of human phospholipase C gamma1; actives 0.84% (n = 370,000); purified PLC-gamma1, fluorogenic substrate, fluorescence; P19174; inhibition, % at 12.2 µM; in the data active means inhibition above about 9.5%
Arr AP2 CP1: blocks beta-arrestin peptide binding to human AP2. shares compounds with Arrestin-AP2 inh. GST-AP2 beads, FITC arrestin peptide binding, flow cytometry; GST-fused beta2-adaptin appendage, R879A mutant. inhibition, % at 10 µM. actives 2% (n = 1,300);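 active means inhibition above a set limit, roughly 3 SD of non-fluorescent compound noise, cut at about 38% in these data; inactive means inhibition at or below that limit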;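 further: loss of bead fluorescence from 50 nM FITC arrestin peptide bound to appendage; 0% = negative control wells and 100% = excess unlabelled arrestin peptide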
GST-FITC bead: disrupts GST binding to glutathione beads, arrestin-AP2 artifact | inhibition, % at 10 µM | GST-fluorescein binding to GSH beads, fluorescence, counter-screen | shares compounds with Arrestin-AP2 inh | actives 2% (n = 1,300);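 active means inhibition above 50%, about 3 SD of the inhibition seen with non-fluorescent compounds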;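 further: fluorescein maleimide labelled GST captured on 4 micron glutathione beads; higher means more loss of bead fluorescence from quenching or blocked binding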
Active calls of the source: *; . = no result given. Only some compounds are listed: those with a hit (about 1.3% of all), similar ones and a draw of the others.

SMILES	NTR1 ag	Arrestin-AP2 inh	PLCb3 inh	PLCg1 inh	Arr AP2 CP1	GST-FITC bead
COc1cccc(C2c3c(-c4ccccc4)n[nH]c3C(=O)N2c2ccc(C(=O)O)cc2)c1 (stereo not drawn)	0.5	5.9	-0.3	1.7	.	.
CC(NCc1ccco1)C(=O)N1CCCC1 (stereo not drawn)	.	.	-3.4	-3.0	.	.
COC(=O)C1=C(C(=O)OC)[C@@H]2N(C)c3ccc(OC)cc3[C@@]23C[C@@H](C(=O)OC)N(C(=O)NCCBr)C3=N1	-2.4	.	2.2	2.7	.	.
COc1ccccc1NC(=O)Nc1cnccn1	0.5	16.7	6.4	-0.6	23.0	-1.4
COc1ccc(CN(Cc2cc3cc(OC)c(OC)cc3[nH]c2=O)C(=O)NC2CCCCC2)cc1	-2.8	1.5	-0.8	1.0	9.4	-2.9
O=C(CSc1nc2c([nH]c3ccccc32)c(=O)n1-c1ccc(F)cc1)NCc1ccco1	6.3	100.9*	-9.3	-6.1	-0.6	38.8
CCCNc1nc(NCC)nc(OC)n1	1.6	63.7*	-0.7	-1.3	13.4	-6.3
CC(c1nnc(SCC(=O)N2CCc3ccccc32)n1-c1ccc(Cl)cc1)N(C)C (stereo not drawn)	0.5	-8.8	1.4	4.3	.	.
O=C(NCC1CCCO1)c1ccc(-c2ccccc2Cl)o1 (stereo not drawn)	-0.7	62.2*	3.1	-0.6	0.7	-6.9
CC(=O)Nc1ccc(NC(=O)c2csc([C@@H]3O[C@H](CO)[C@H](O)[C@H](O)[C@H]3O)n2)cc1	.	.	1.6	-0.7	.	.
COc1ccc(C(CCNCc2ccc(OC(C)C)cc2)c2ccccc2OC)cc1 (stereo not drawn)	25.3	-3.1	4.5	5.8	.	.
Cc1cc(C)c(NC(=O)CSc2nnc(SCC(=O)Nc3c(C)cc(C)cc3C)n2N)c(C)c1	1.3	90.8*	5.9	6.3	-7.9	-8.8
S=C(SSC(=S)N1CCOCC1)N1CCOCC1	.	.	3.4	0.8	.	.
CCOc1ccc(C(=O)Nc2cc3c(cc2N2CCCC2)n(CC)c(=O)n3CC)cc1OCC	4.5	-3.2	-345.3	-225.6	0.1	-6.9
c1ccc(CCn2nnc(-c3ccc(N4CCOCC4)cc3)n2)cc1	.	.	3.1	6.6	.	.
C[C@@H]1OC(C2CCCCC2)N(C)[C@H]2C[C@H]3c4[nH]c5cccc(-c6ccccc6)c5c4CCN3C[C@@H]12 (stereo partly drawn)	.	.	-155.6	-129.0	.	.
O=C1NC(c2ccccc2)(c2ccccc2)C(=O)N1CNc1ccccn1	.	.	0.8	-0.7	.	.
CCn1cc(CCC(=O)Nc2ccc(Oc3cccnc3)cc2)c2ccccc21	.	.	-6.1	0.7	.	.
COc1ccc(CC(=O)Nc2cc3oc4ccccc4c3cc2OC)cc1	1.8	1.3	-0.6	-1.1	-4.3	4.4
CCOC(=O)C(C)(C)CC#CCN(CC#Cc1ccccc1)S(=O)(=O)c1ccc(C)cc1	.	.	-4.6	-3.0	.	.
Cc1ccc(S(=O)(=O)N2CCC(C(=O)N3CCC3)CC2)cc1	-0.3	54.3*	-1.3	2.4	5.0	-2.5
Cc1ccc(-n2c(SCC(=O)Nc3cc(C)on3)nc3c([nH]c4ccccc43)c2=O)cc1	3.8	91.8*	0.9	0.4	9.6	22.9
COc1ccccc1C(=O)NC(=O)COC(=O)c1nc2nc(C)cc(C)n2n1	0.3	59.8*	-1.3	0.7	4.1	-7.2
O=C(CNC(=S)NC(=O)c1ccccc1Br)c1ccccc1	0.3	102.3*	4.8	0.7	27.4	9.6
CC(C)=CCC/C(C)=C/CNCC(=O)N1c2ccccc2[C@]2(c3ccccc3)C[C@@H]3C(=O)N(C/C=C(\C)CCC=C(C)C)CC(=O)N3[C@H]12	.	.	-0.3	0.6	.	.
SMILES	NTR1 ag	Arrestin-AP2 inh	PLCb3 inh	PLCg1 inh	Arr AP2 CP1	GST-FITC bead
COc1ccc(NC(=O)N(CCCN(C)C)Cc2cc3cc(OC)ccc3[nH]c2=O)cc1	-0.1	0.9	-12.4	-16.3	.	.
CC(C)(C)OC(=O)NCc1ccccc1/C=C/S(=O)(=O)NC1CCCC1	.	.	-1.8	0.9	.	.
COCc1ccc(CN2CCC(C(=O)Nc3cccc(-c4cccc(Cl)c4)c3)CC2)o1	22.9	56.6*	-6.2	0.7	9.1	-0.3
Cc1ccc(C(=O)NNC(=O)C2CCN(S(=O)(=O)c3ccc(C)cc3)CC2)cc1	0.7	-13.8	-3.2	3.3	.	.
Cc1ccccc1CN[C@@H]1CC[C@@]23CCCN2C(=O)CCC[C@H]3C1	.	.	0.5	1.2	.	.
Oc1cc2c(cc1C(c1ccc(Br)cc1)N1CCCC1)OCO2 (stereo not drawn)	3.7	60.5*	1.7	1.2	11.2	18.2
